In ChEMBL document CHEMBL1649128, “SC29EK, a peptide fusion inhibitor with enhanced alpha-helicity, inhibits replication of human immunodeficiency virus type 1 mutants resistant to enfuvirtide” (Antimicrob Agents Chemother, 2009):
Calls of active or inactive are those of the source. The rule behind the calls is not given here. Non-standard residues stand in square brackets, D forms with d. Nle = CCCC[C@H](N)C(=O)O

Assays:
[1] = system: Human immunodeficiency virus 1; assay: Antiviral activity against enfuvirtide-resistant Human immunodeficiency virus 1 NL4-3 harboring gp41 D36G/N126K mutation by MAGI assay using human HeLa Cd4/LTR-beta-galactosidase cells relative to HIV1 NL4-3 gp41 D36G mutant; type: functional
[2] = system: Human immunodeficiency virus 1; assay: (§1) Antiviral activity against enfuvirtide-resistant Human immunodeficiency virus 1 NL4-3 harboring gp41 D36G/I37K/N126K/L204I mutation and 5-amino-acid deletion in the V4 region of gp120 protein by MAGI assay using human HeLa Cd4/LTR-beta-galactosidase cells by MAGI assay; type: functional, organism-based
[3] = system: Human immunodeficiency virus 1; assay: Antiviral activity against enfuvirtide-resistant Human immunodeficiency virus 1 NL4-3 harboring gp41 D36G/N126K mutation by MAGI assay using human HeLa Cd4/LTR-beta-galactosidase cells; type: functional, organism-based
[4] = system: Human immunodeficiency virus 1; assay: Antiviral activity against enfuvirtide-resistant Human immunodeficiency virus 1 NL4-3 harboring gp41 D36G/N43D/S138A mutation by MAGI assay using human HeLa Cd4/LTR-beta-galactosidase cells relative to HIV1 NL4-3 gp41 D36G mutant; type: functional
[5] = system: Human immunodeficiency virus 1; assay: Antiviral activity against enfuvirtide-resistant Human immunodeficiency virus 1 NL4-3 harboring gp41 D36G/V38A mutation by MAGI assay using human HeLa Cd4/LTR-beta-galactosidase cells relative to HIV1 NL4-3 gp41 D36G mutant; type: functional
[6] = system: Human immunodeficiency virus 1; assay: Antiviral activity against enfuvirtide-resistant Human immunodeficiency virus 1 NL4-3 by MAGI assay using human HeLa Cd4/LTR-beta-galactosidase cells relative to HIV1 NL4-3 gp41 D36G mutant; type: functional
[7] = system: Human immunodeficiency virus 1; assay: Antiviral activity against enfuvirtide-resistant Human immunodeficiency virus 1 NL4-3 harboring gp41 D36G/N43D/S138A mutation by MAGI assay using human HeLa Cd4/LTR-beta-galactosidase cells; type: functional, organism-based
[8] = system: Human immunodeficiency virus 1; assay: Antiviral activity against enfuvirtide-resistant Human immunodeficiency virus 1 NL4-3 harboring gp41 D36G/N43D mutation by MAGI assay using human HeLa Cd4/LTR-beta-galactosidase cells relative to HIV1 NL4-3 gp41 D36G mutant; type: functional
[9] = system: Human immunodeficiency virus 1; assay: Antiviral activity against enfuvirtide-resistant Human immunodeficiency virus 1 NL4-3 by MAGI assay using human HeLa Cd4/LTR-beta-galactosidase cells; type: functional, organism-based; details: Human immunodeficiency virus 1, NL4-3, HeLa
[10] = system: Human immunodeficiency virus 1; assay: Antiviral activity against enfuvirtide-resistant Human immunodeficiency virus 1 NL4-3 harboring gp41 D36G mutation by MAGI assay using human HeLa Cd4/LTR-beta-galactosidase cells; type: functional, organism-based
[11] = system: Human immunodeficiency virus 1; assay: Antiviral activity against enfuvirtide-resistant Human immunodeficiency virus 1 NL4-3 harboring gp41 D36G/V38A mutation by MAGI assay using human HeLa Cd4/LTR-beta-galactosidase cells; type: functional, organism-based
[12] = system: Human immunodeficiency virus 1; assay: Antiviral activity against enfuvirtide-resistant Human immunodeficiency virus 1 NL4-3 harboring gp41 D36G/N43D mutation by MAGI assay using human HeLa Cd4/LTR-beta-galactosidase cells; type: functional, organism-based
[13] = system: Human immunodeficiency virus 1; assay: as §1, with “cells relative to HIV1 NL4-3 gp41 D36G mutant” for “cells”; type: functional
[14] = system: Human immunodeficiency virus 1; assay: Antiviral activity against enfuvirtide-resistant Human immunodeficiency virus 1 NL4-3 by MAGI assay using human HeLa Cd4/LTR-beta-galactosidase cells in presence of 5 to 50% fetal calf serum; type: functional, organism-based
Outline: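 MAGI assay against HIV-1 NL4-3 run with FCS at 5, 10, 20 or 50% in the medium. HeLa CD4/LTR-β-galactosidase cells were inoculated at 60 MAGI U/well, cultured 48 h with drug, and X-gal-stained blue cells counted. Each EC50 was determined three times independently, with Student's t test.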

[15] = system: Human immunodeficiency virus 1; assay: Antiviral activity against enfuvirtide-resistant Human immunodeficiency virus 1 NL4-3 by MAGI assay using human HeLa Cd4/LTR-beta-galactosidase cells in presence fresh human serum after 2 hrs; type: functional, organism-based
[16] = system: Human immunodeficiency virus 1; assay: Antiviral activity against Human immunodeficiency virus 1 NL4-3 assessed as decrease in EC50 by MAGI assay relative to ddC; type: functional, organism-based
Outline: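 HeLa CD4/LTR-β-galactosidase (MAGI) cells were seeded at 10^4/well and infected next day with HIV-1 NL4-3 (60 MAGI U/well). They were cultured 48 h with serial drug dilutions in medium containing 5, 10, 20 or 50% FCS, with ddC as the reverse transcriptase inhibitor reference. X-gal-stained blue cells were counted. EC50 is the concentration giving 50% inhibition, determined three times independently.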

Compound | Ratio EC50 [1] | EC50 [2] [nM] | EC50 [3] [nM] | Ratio EC50 [4] | Ratio EC50 [5] | Ratio EC50 [6] | EC50 [7] [nM] | Ratio EC50 [8] | EC50 [9] [nM] | EC50 [10] [nM] | EC50 [11] [nM] | EC50 [12] [nM] | Ratio EC50 [13] | inhibition [14] | inhibition [15] | inhibition [16]
H-WEEWDKKIEEYTKKIEELIKKS-OH | >1.5 | 252 | > 1000 | >1.5 | 0.4 | 0.3 | > 1000 | 0.2 | 217 | 686 | 289 | 114 | 0.4 |  |  | 
CC[C@H](C)[C@H](NC(=O)[C@H](CC(C)C)NC(=O)[C@H](CO)NC(=O)[C@H](Cc1cnc[nH]1)NC(=O)[C@@H](NC(=O)[C@H](CC(C)C)NC(=O)[C@H](CO)NC(=O)[C@@H](NC(=O)[C@H](Cc1ccc(O)cc1)NC(=O)[C@H](CC(N)=O)NC(=O)[C@H](CC(N)=O)NC(=O)[C@@H](NC(=O)[C@H](CCC(=O)O)NC(=O)[C@H](CCCNC(=N)N)NC(=O)[C@H](CC(=O)O)NC(=O)[C@H](Cc1c[nH]c2ccccc12)NC(=O)[C@H](CCC(=O)O)NC(=O)[C@@H](CCS)NC(=O)[C@@H](N)Cc1c[nH]c2ccccc12)[C@@H](C)CC)[C@@H](C)O)[C@@H](C)CC)C(=O)N[C@@H](CCC(=O)O)C(=O)N[C@@H](CCC(=O)O)C(=O)N[C@@H](CO)C(=O)N[C@@H](CCC(N)=O)C(=O)N[C@@H](CC(N)=O)C(=O)N[C@@H](CCC(N)=O)C(=O)N[C@@H](CCC(N)=O)C(=O)N[C@@H](CCC(=O)O)C(=O)N[C@@H](CCCCN)C(=O)N[C@@H](CC(N)=O)C(=O)N[C@@H](CCC(N)=O)C(=O)N[C@@H](CCC(=O)O)C(=O)N[C@@H](CC(C)C)C(=O)N[C@@H](CC(C)C)C(=O)O | 3.7 | > 1000 | 192 | >19 | 9.7 | 4.7 | > 1000 | >19 | 245 | 52 | 504 | > 1000 | >19 |  |  | 
H-WEEWDKKIEEYTKKIEELIKKSEEQQKKN-OH | 1.4 | 50 | 2.7 | 1.8 | 1.6 | 1.3 | 3.4 | 2.2 | 2.4 | 1.9 | 3 | 4.1 | 26 | Active | Active | 
H-W[Nle]EWDRKIEEYTKKIEELIKKSQEQQEKNEKELKREREREG-OH | 5 | 3 | 12 | 0.6 | 0.9 | 0.7 | 1.5 | 0.7 | 1.6 | 2.4 | 2.2 | 1.6 | 1.3 | Active |  | 
enfuvirtide | 1.4 | 390 | 3.4 | 35 | 9.6 | 6.3 | 84 | 20 | 15 | 2.4 | 23 | 49 | 163 | inactive | Active | inactive
